Laboratory results as given in ChEMBL document CHEMBL1154840, “New pyrazoles incorporating pyrazolylpyrazole moiety: synthesis, anti-HCV and antitumor activity” (Eur J Med Chem, 2010).
Values after ≈ are worked out from the molar mass of the structure shown. Active and inactive are the calls of the source. No cut-off for these calls is given here.

Key:
Mus musculus [1] = assay: Toxicity in mouse Colon 38 cells xenografted C57BL/6 mouse assessed as body weight change at 3 mg/kg, iv administered as a single dose; type: organism-based, MC-38; parameters: dose 3 mg/kg, route intravenous; conditions: in vivo
Outline: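 Female C57BL/6 mice, 6 weeks old, had about 30 mg of Colon 38 tumour tissue implanted s.c. in the flank. When tumours reached about 300 mm³ on day 1, mice were randomised into control and treatment groups (n = 5 each). Compound in 5% glucose was given once on day 1 by tail-vein i.v. injection; controls received 5% glucose. Body weight was tracked over subsequent days.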

[2] = Antioxidant activity against peroxynitrite-induced tyrosine nitration after 15 mins by HPLC; type: functional
Outline: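 Tyrosine (100 μM) was reacted with equimolar peroxynitrite and increasing compound concentrations (0–300 μM) in 100 mM phosphate buffer pH 7.4 at 37 °C for 15 min. 3-Nitrotyrosine formation was measured by reverse-phase C18 HPLC using a methanol/water/HCl and acetonitrile/water/HCl mobile phase. IC50 reported.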

[3] = test system: Radical scavenging activity; assay: Antioxidant activity against DPPH radical scavenging activity after 30 mins by ELISA; type: functional; parameters: concentration or dose not given beside the values
Outline: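 DPPH radical scavenging. Compounds were dissolved in DMSO and serially diluted, 0.0–100 μM/ml. 10 µl was added to 90 µl of 100 µM DPPH in methanol and incubated 30 min at 37 °C in the dark. Decrease in absorbance was read at 515 nm. % reduction = [(A_B − A_A)/A_B] × 100, against a DMSO/DPPH blank. Triplicate.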

MC-38 [4] = assay: Antitumor activity against mouse Colon 38 cells xenografted in C57BL/6 mouse assessed as tumor volume at 3 mg/kg, iv administered as a single dose; type: functional, organism-based; parameters: dose 3 mg/kg
Outline: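 Female C57BL/6 mice, 6 weeks old, were inoculated s.c. in the flank with about 30 mg Colon 38 tumor tissue. When tumors reached approximately 300 mm³ (day 1), mice were randomized, n = 5 per group. Compound in 5% glucose was given as a single i.v. tail-vein dose on day 1; controls received 5% glucose. Tumor volume = ([…])/2; body weight also recorded.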

[5] = test system: Measles virus (SSPE virus); assay: Antiviral activity against measles virus infected in hamster brain assessed as inhibition of subacute sclerosing panencephalitis dosed intracranially by HPLC
MC-38 [6] = assay: Growth inhibition of mouse Colon 38 cells after 72 hrs by sulforhodamine B assay relative to etoposide; type: functional
Outline: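 Exponentially growing cells were seeded on day 0. Graded drug concentrations were added on day 1, followed by 72 h at 37 °C. Cell number was estimated by SRB assay, with a separate day-1 count. GI50 is the concentration giving a 50% reduction in net protein increase versus control.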

Hepacivirus hominis = assay: Inhibition of HCV […] by quantitative RT-PCR
Outline: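 HCV replicon cells, 1×10^4 per well, were plated and the next day exposed to serially diluted compounds in DMEM with 2% FBS and 0.5% DMSO at 37 °C. Total RNA was extracted and HCV RNA copy number was measured by quantitative RT-PCR. Five replicates per point; MIC reported.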

[7] = target: DNA topoisomerase 2-alpha (Mus musculus) (UniProt Q01320); assay: Inhibition of mouse DNA topoisomerase 2 assessed as relaxation of supercoiled pBR322 plasmid DNA after 1 hr by electrophoresis relative to etoposide
Outline: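 Topoisomerase II was purified from P388 cells. 0.125 μg supercoiled pBR-322 DNA was incubated with 1 unit of enzyme at 30 °C for 1 h in 50 mM Tris–HCl pH 8.0, 100 mM KCl, 10 mM MgCl2, 0.5 mM DTT, 1 mM ATP and 30 μg/ml BSA. Products were resolved on 0.7% agarose in TBE and stained with ethidium bromide.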

Mus musculus [8] = assay: Toxicity in mouse Colon 38 cells xenografted C57BL/6 mouse assessed as mortality at 3 mg/kg, iv administered as a single dose; type: organism-based, MC-38; parameters: dose 3 mg/kg, route intravenous; conditions: in vivo

DNA topoisomerase 2-alpha (Mus musculus), sequence (Q01320 whole entry): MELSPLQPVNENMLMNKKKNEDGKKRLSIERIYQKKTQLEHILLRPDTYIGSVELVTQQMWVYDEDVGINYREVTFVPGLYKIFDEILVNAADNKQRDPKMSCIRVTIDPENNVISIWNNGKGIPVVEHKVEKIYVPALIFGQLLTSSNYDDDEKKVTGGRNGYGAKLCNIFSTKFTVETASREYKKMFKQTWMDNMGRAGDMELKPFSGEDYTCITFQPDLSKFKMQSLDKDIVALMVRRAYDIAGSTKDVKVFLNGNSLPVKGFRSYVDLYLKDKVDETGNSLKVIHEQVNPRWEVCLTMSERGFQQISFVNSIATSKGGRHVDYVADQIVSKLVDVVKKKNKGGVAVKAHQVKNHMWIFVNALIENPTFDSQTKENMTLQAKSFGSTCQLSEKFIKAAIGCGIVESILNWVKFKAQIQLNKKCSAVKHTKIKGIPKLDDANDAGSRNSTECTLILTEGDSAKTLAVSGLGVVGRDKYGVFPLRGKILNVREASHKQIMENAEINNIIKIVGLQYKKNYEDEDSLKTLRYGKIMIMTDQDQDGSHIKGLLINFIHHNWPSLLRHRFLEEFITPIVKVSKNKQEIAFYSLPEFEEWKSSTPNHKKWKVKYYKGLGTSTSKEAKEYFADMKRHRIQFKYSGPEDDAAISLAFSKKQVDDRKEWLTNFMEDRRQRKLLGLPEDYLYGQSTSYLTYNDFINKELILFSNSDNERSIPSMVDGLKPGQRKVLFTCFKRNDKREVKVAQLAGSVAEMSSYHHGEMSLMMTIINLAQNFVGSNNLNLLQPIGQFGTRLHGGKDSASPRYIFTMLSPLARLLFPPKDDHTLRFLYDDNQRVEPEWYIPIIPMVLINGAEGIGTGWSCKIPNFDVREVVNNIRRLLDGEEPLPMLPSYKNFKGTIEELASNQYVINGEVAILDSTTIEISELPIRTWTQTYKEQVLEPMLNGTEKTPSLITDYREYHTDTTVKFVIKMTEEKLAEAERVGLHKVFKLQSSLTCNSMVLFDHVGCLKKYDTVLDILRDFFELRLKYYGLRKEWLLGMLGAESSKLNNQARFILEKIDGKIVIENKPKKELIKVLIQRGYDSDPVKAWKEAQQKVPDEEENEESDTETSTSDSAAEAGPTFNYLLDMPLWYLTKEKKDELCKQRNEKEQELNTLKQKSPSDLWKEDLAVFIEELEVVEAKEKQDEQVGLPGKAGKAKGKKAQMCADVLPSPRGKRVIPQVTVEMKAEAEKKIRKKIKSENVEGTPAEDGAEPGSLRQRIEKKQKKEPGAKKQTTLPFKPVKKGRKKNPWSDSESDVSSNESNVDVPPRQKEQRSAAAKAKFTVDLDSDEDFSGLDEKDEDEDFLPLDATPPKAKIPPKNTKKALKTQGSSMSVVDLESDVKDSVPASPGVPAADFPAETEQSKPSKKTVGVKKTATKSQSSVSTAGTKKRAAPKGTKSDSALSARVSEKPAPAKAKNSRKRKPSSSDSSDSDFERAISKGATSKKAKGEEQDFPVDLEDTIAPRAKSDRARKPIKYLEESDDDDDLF

SMILES	Activity (Mus musculus [1])	IC50 [2] [µM]	Activity [3] [%]	Activity (MC-38 [4])	MIC [5] [µg/mL]	RatioGI50 (MC-38 [6])	MIC (Hepacivirus hominis) [µg/mL]	Ratio [7]	Activity (Mus musculus [8])
CC(=O)c1nn(-c2ccccc2)cc1C(=O)c1nn(-c2ccccc2)cc1C(=O)c1nn(-c2ccc(C)cc2)cc1C(=O)c1ccccc1	Non-toxic	34	96.9	Active	3.12 (≈ 4.84 µM)	260.6	0.149 (≈ 0.231 µM)	261	Non-toxic
CC(=O)c1nn(-c2ccc(Cl)cc2)cc1C(=O)c1ccccc1		38.1	95.5		3.52 (≈ 10.8 µM)	178.6	0.161 (≈ 0.496 µM)	178	
CC(=O)c1nn(-c2ccccc2)cc1C(=O)c1nn(-c2ccc([N+](=O)[O-])cc2)cc1C(=O)c1ccccc1	Non-toxic	36.6	96	Active	3.22 (≈ 6.36 µM)	194.8	0.155 (≈ 0.307 µM)	195	Non-toxic
CC(=O)c1nn(-c2ccccc2)cc1C(=O)c1nn(-c2ccccc2)cc1C(=O)c1nn(-c2ccc(Cl)cc2)cc1C(=O)c1ccccc1	Non-toxic	35.1	96.1	Active	3.2 (≈ 4.81 µM)	196.1	0.151 (≈ 0.227 µM)	196	Non-toxic
Cc1c(C)c2c(c(C)c1O)CCC(C)(C(=O)O)O2 (centres undefined) [TROLOX]		58.4							
CN(C)/C=C/C(=O)c1nn(-c2ccccc2)cc1C(=O)c1nn(-c2ccc(Cl)cc2)cc1C(=O)c1ccccc1	Non-toxic	44.6	93	Active	4.15 (≈ 7.55 µM)	37.97	0.323 (≈ 0.587 µM)	37.9	Non-toxic
Cc1ccc(-n2cc(C(=O)c3ccccc3)c(C(=O)/C=C/N(C)C)n2)cc1	Non-toxic	34.2	96.6	Active	3.18 (≈ 8.84 µM)	260.4	0.15 (≈ 0.417 µM)	260	Non-toxic
O=C1O[C@H]([C@@H](O)CO)C(O)=C1O			79						
CC(=O)c1nn(-c2ccc([N+](=O)[O-])cc2)cc1C(=O)c1ccccc1	Non-toxic	31.5	98.2	Active	3.09 (≈ 9.21 µM)	260.9	0.144 (≈ 0.429 µM)	261	Non-toxic
Cc1ccc(-n2cc(C(=O)c3ccccc3)c(C(=O)c3cn(-c4ccccc4)nc3C(=O)/C=C/N(C)C)n2)cc1	Non-toxic	42.2	94.9	Active	3.82 (≈ 7.21 µM)	150	0.181 (≈ 0.342 µM)	150	Non-toxic
CC(=O)c1nn(-c2ccc(C)cc2)cc1C(=O)c1ccccc1	Non-toxic	37.8	95.8	Active	3.42 (≈ 11.3 µM)	188.7	0.159 (≈ 0.522 µM)	189	Non-toxic
CC(=O)c1nn(-c2ccccc2)cc1C(=O)c1nn(-c2ccc(Cl)cc2)cc1C(=O)c1ccccc1	Non-toxic	32.2	97.7	Active	3.11 (≈ 6.29 µM)	260.9	0.147 (≈ 0.297 µM)	261	Non-toxic
CC(=O)c1nn(-c2ccccc2)cc1C(=O)c1nn(-c2ccc(C)cc2)cc1C(=O)c1ccccc1	Non-toxic	44.1	94	Active	4.12 (≈ 8.68 µM)	38.46	0.322 (≈ 0.679 µM)	38.4	Non-toxic
CN(C)/C=C/C(=O)c1nn(-c2ccccc2)cc1C(=O)c1nn(-c2ccccc2)cc1C(=O)c1ccccc1	Non-toxic	44	94.7	Active	3.99 (≈ 7.74 µM)	142.9	0.291 (≈ 0.564 µM)	143	Non-toxic
CC(=O)c1nn(-c2ccccc2)cc1C(=O)c1nn(-c2ccccc2)cc1C(=O)c1nn(-c2ccccc2)cc1C(=O)c1ccccc1	Non-toxic	42.1	95	Active	3.71 (≈ 5.89 µM)	150.8	0.171 (≈ 0.271 µM)	151	Non-toxic
CN(C)/C=C/C(=O)c1nn(-c2ccccc2)cc1C(=O)c1ccccc1	Non-toxic	44	94.5	Active	4 (≈ 11.6 µM)	136.4	0.32 (≈ 0.926 µM)	136	Non-toxic
CC(=O)c1nn(-c2ccccc2)cc1C(=O)c1ccccc1	Non-toxic	39.5	95.2	Active	3.62 (≈ 12.5 µM)	168.5	0.162 (≈ 0.558 µM)	168	Non-toxic
